From paper PMC9474599 (Immunity, 2022)
Entries after “also recorded” stand apart in the source; their conditions may differ. *1 amine or outer side, *2 acyl side, *3 side chain or, on linkers, in order; H or OH if unused. Where a SMILES comes first, the peptide text is derived from it. Bridges are numbered along the chain shown (N, C = ends). Where no end group is shown, it is not given here. [ ]: non-standard residue; d: D form. The star is where a group is joined. X1 = CC(=O)NC(C(=O)OC(C(C)C)C(N[*:1])C(=O)[*:2])C(O)C(C)C; Biotin = O=C1N[C@H]2[C@H](CS[C@H]2CCCCC(=O)*)N1; PhLac = O=C(O)[CH](O)Cc1ccccc1; NMeT = CN[CH](C(=O)O)[CH](C)O; NMeA = CN[CH](C)C(=O)O; NMeDha = C=C(NC)C(=O)O

How the values were obtained:
bone marrow neutrophils [1] = assay: Western blot of IL-1β release from neutrophils; assay type: cell-based, mouse; details: for Inhibition of hBD3-mediated IL-1β release: WT neutrophils, inhibitor 10μM added together with LTA, n=3
Mrgpra2b-GFP [2] = target: T1, Mrgpra2b-GFP (Mus musculus, UniProt Q91WW4); assay: co-IP of biotin-hBD3 with Mrgpra2b-GFP; assay type: binding; details: 10μM biotin-hBD3, 4°C overnight, anti-GFP beads, anti-biotin western blot
T1 sequence (Q91WW4 1-305): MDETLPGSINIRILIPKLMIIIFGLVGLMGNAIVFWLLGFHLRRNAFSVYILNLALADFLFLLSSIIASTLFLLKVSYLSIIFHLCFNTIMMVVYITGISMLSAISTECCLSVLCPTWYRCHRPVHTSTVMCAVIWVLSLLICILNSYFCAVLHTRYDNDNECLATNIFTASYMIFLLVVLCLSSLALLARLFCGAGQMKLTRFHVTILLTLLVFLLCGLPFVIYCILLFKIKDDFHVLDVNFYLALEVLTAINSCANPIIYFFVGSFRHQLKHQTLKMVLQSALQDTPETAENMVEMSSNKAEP

neutrophils [3] = assay: Neutrophil elastase release; assay type: cell-based; details: Mrgpra2 dKO mouse neutrophils; hBD3 0-10 μM or 10 μM mBD14, one hour; n=5
Method in brief: (§1)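 Bone marrow neutrophils were MACS-purified from 8-10-week-old C57BL/6J-background mice of both sexes, with >90% purity by flow cytometry. 2×10^5 cells in RPMI were incubated 1 h with 0, 1, 5 or 10 μM hBD3 or 10 μM mBD14, both dissolved in RPMI. Elastase and MPO in the supernatant were quantified by DuoSet sandwich ELISA.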

bone marrow neutrophils [4] = assay: IL-1β and Cxcl2 release from neutrophils; assay type: cell-based, mouse
Method in brief: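 MACS-purified bone marrow neutrophils were primed with 1 μg/mL S. aureus lipoteichoic acid for 2 h. hBD3 or mBD14 was then added at 10 μM final. After a further 2 h, supernatants were collected and cells lysed in RIPA buffer. IL-1β and Cxcl2 were measured in both fractions by DuoSet ELISA. 5 mM ATP served as positive control.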

Mrgpra2b = target: T2, Mrgpra2b (Mus musculus, UniProt Q91WW4); assay: FLIPR intracellular Ca2+ mobilization, HEK cells expressing Mrgpra2b; assay type: cell-based; details: for Mrgpra2 receptor activation: FLIPR Ca2+ mobilization, Figure S1E (negative peptides), Figure 1E
T2 sequence (Q91WW4 1-305): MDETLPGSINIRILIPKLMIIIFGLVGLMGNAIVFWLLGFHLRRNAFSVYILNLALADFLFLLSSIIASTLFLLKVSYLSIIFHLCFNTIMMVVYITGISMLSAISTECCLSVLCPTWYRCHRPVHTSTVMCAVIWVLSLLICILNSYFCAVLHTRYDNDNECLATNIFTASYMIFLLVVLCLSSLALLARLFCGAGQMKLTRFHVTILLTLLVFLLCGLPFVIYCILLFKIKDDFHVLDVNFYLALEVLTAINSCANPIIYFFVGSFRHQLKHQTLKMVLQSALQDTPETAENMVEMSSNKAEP

neutrophils [5] = assay: Neutrophil myeloperoxidase; assay type: cell-based; details: Mrgpra2 dKO mouse neutrophils; hBD3 0-10 μM or 10 μM mBD14, one hour; n=5
Method in brief: as §1

bone marrow neutrophils [6] = assay: Proteome profiler array of neutrophil cytokines and chemokines; assay type: cell-based, mouse; details: S. aureus LTA 1 μg/mL alone (signal 1), vs control
Mrgpra2b-GFP [7] = target: T3, Mrgpra2b-GFP (mouse, UniProt Q91WW4 1-305); assay: flow cytometry on cells
T3 sequence (looked up): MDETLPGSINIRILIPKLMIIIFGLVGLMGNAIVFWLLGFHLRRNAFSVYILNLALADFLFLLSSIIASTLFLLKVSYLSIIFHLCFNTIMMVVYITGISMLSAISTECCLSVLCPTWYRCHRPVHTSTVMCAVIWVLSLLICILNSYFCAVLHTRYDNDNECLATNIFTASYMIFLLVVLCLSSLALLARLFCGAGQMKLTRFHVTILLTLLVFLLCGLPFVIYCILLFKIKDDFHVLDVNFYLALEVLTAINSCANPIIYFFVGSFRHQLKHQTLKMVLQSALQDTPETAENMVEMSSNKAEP

S. aureus = assay: Intradermal S. aureus skin infection, bacterial bioluminescence; assay type: in vivo, Staphylococcus aureus USA300 LAC::lux in mouse; details: 100ng each, co-injected with S. aureus; bioluminescence 24 hours post-infection; n=8-36
MRGPRX3-FLAG (human) = MRGPRX3-FLAG (human) (UniProt Q96LB0)
Sequence of MRGPRX3-FLAG (human) (Q96LB0 whole entry): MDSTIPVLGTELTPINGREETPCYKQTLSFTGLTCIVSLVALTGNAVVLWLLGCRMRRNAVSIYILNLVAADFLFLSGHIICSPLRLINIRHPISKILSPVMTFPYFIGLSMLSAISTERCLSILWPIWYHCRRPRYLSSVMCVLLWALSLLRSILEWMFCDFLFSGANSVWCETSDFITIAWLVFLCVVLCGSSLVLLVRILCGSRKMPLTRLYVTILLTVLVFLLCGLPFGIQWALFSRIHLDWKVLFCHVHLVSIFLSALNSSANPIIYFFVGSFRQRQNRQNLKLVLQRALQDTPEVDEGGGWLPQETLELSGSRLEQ

[8] = ELISA, LTA 1 μg/mL 2 hours, then 10 μM hBD3 or mBD14 for 2 hours, n=5

CC(C)[C@H](NC(=O)c1ccc2ccccc2n1)C(=O)N[C@@H](CC(=O)O)C(=O)COc1c(F)cccc1F [Q-VD-OPh]
Inhibition of hBD3-mediated IL-1β release (bone marrow neutrophils [1]): inhibited; also recorded: effectively reduced IL-1β release from WT neutrophils in response to hBD3

C=C1C(=O)NC(C)C(=O)N(C)C(C)C(=O)NC(C(OC(=O)C(NC(C)=O)C(O)C(C)C)C(C)C)C(=O)N(C)C(C(C)OC)C(=O)OC(C)C(NC(C)=O)C(=O)OC(Cc2ccccc2)C(=O)N1C (stereo not shown) [YM-254890] (Ac-T[PhLac][NMeDha]A[NMeA][X1][NMeT](Me); ester 1-C; configuration not given here)
Inhibition of hBD3-mediated IL-1β release (bone marrow neutrophils [1]): inhibited

Biotin-GIINTLQKYYCRVRGGRCAVLSCLPKEEQIGKCSTRGRKCCRRKK (disulfide 11-40, 18-33, 23-41) [biotin-hBD3]
Co-precipitation with Mrgpra2b-GFP (Mrgpra2b-GFP [2]): co-precipitated only with Mrgpra2b-GFP; also recorded: could be co-precipitated

FLPKTLRKFFCRIRGGRCAVLNCLGKEEQIGRCSNSGRKCCRKKK (disulfide 11-40, 18-33, 23-41) [mBD14]
Elastase release, Mrgpra2 dKO neutrophils (neutrophils [3]): did not respond to hBD3 or mBD14 stimuli | Synthesis of IL-1β or Cxcl2, defensin alone (bone marrow neutrophils [4]; ELISA, total = secreted + intracellular, defensin alone, no LTA, n=5): did not induce the synthesis of IL-1β or Cxcl2 | Cxcl2 release, LTA-primed Mrgpra2 dKO neutrophils (bone marrow neutrophils [4]; [8]): did not respond to hBD3 or mBD14 | Cxcl2 release, LTA-primed WT neutrophils (bone marrow neutrophils [4]; [8]): released IL-1β and Cxcl2 in response to hBD3 or mBD14 stimuli; also recorded: significant increase in the amount of IL-1β and Cxcl2 | IL-1β release, LTA-primed Mrgpra2 dKO neutrophils (bone marrow neutrophils [4]; [8]): did not respond to hBD3 or mBD14 | IL-1β release, LTA-primed WT neutrophils (bone marrow neutrophils [4]; [8]): released IL-1β and Cxcl2 in response to hBD3 or mBD14 stimuli; also recorded: significant increase in the amount of IL-1β | EC50 (Mrgpra2b): 18.7 µM | Mrgpra2 receptor activation (Mrgpra2b): evoked robust receptor activation | MPO release, Mrgpra2 dKO neutrophils (neutrophils [5]): did not respond to hBD3 or mBD14 stimuli

KKINNPVSCLRKGGRCWNRCIGNTRQIGSCGVPFLKCCKRK (disulfide 9-37, 16-30, 20-38) [mBD3]
EC50 (Mrgpra2b): 42.8 µM

hBD1: Human peptide hBD1 (DHYNCVSSGGQCLYSACPIFTKIQGTCYRGKAKCCK; UniProt P60022 33-68, looked up)
Mrgpra2 receptor activation (Mrgpra2b): did not trigger receptor activation

hBD2: Human peptide, printed as 'hBD1, 2 and 4' (GIGDPVTCLKSGAICHPVFCPRRYKQIGTCGLPGTKCCKKP; UniProt O15263 24-64, looked up)
Mrgpra2 receptor activation (Mrgpra2b): did not trigger receptor activation

hBD4: Human peptide, printed as 'hBD1, 2 and 4' (EFELDRICGYGTARCRKKCRSQEYRIGRCPNTYACCLRKWDESLLNRTKP; UniProt Q8WTQ1 23-72, looked up)
Mrgpra2 receptor activation (Mrgpra2b): did not trigger receptor activation

lipoteichoic acid [LTA]
Release of IL-1ra, Ccl3, Ccl4, Cxcl2 and TNFα by LTA alone (bone marrow neutrophils [6]): triggered the release of more IL-1ra, Ccl3, Ccl4, Cxcl2 and TNFα compared to the control | IL-1β production and release by LTA alone (bone marrow neutrophils [4]; S. aureus LTA 1 μg/mL alone (signal 1), Figure 7A, D): induced the production of IL-1β, but the cytokine was not released from the cells | Priming effect of LTA, WT versus Mrgpra2 dKO neutrophils (bone marrow neutrophils [4]; S. aureus LTA 1 μg/mL, Figure 7A, C, D): did not differ between WT or Mrgpra2 dKO neutrophils | Production of pro-IL-1β by LTA (bone marrow neutrophils [1]; S. aureus LTA 1 μg/mL, WT and Mrgpra2 dKO neutrophils): induced the production of pro-IL-1β in both WT and Mrgpra2 dKO neutrophils

mBD1: mouse peptide mBD1 (DQYKCLQHGGFCLRSSCPSNTKLQGTCKPDKPNCCKS; UniProt P56386 33-69, looked up)
Mrgpra2 receptor activation (Mrgpra2b): did not trigger receptor activation

mBD2: mouse peptide, printed as 'mBD1, 2, 4' (AVGSLKSIGYEAELDHCHTNGGYCVRAICPPSARRPGSCFPEKNPCCKYMK; UniProt P82020 21-71, looked up)
Mrgpra2 receptor activation (Mrgpra2b): did not trigger receptor activation

Biotin-GIINTLQKYYCRVRGGRCAVLSCLPKEEQIGKCSTRGRKCCRRKK (peptide, UniProt P81534 23-67, looked up, ends and bridges not checked) [N-terminal biotinylated human beta-defensin 3]
Kd (Mrgpra2b-GFP [7]): 15.9 µM

B1: IL-1β: Recombinant IL-1β, R&D systems 401-ML (protein, UniProt P10749 118-269, looked up)
Interleukin-1 beta: VPIRQLHYRLRDEQQKSLVLSDPYELKALHLNGQNINQQVIFSMSFVQGEPSNDKIPVALGLKGKNLYLSCVMKDGTPTLQLESVDPKQYPKKKMEKRFVFNKIEVKSKVEFESAEFPNWYISTSQAEHKPVFLGNNSGQDIIDFTMESVSS
Bacterial load / anti-S. aureus rescue, Def cKO mice (S. aureus): rescued the anti-S. aureus defect of Mrgpra2 dKO and Def cKO mice; also recorded: significantly reduced the bacterial load | Bacterial load / anti-S. aureus rescue, Mrgpra2 dKO mice (S. aureus): rescued the anti-S. aureus defect of Mrgpra2 dKO and Def cKO mice; also recorded: significantly reduced the bacterial load

GIINTLQKYYCRVRGGRCAVLSCLPKEEQIGKCSTRGRKCCRRKK (ends and bridges not checked; cysteine pairing not given here) [Human beta-defensin 3]
EC50 of FLIPR intracellular calcium mobilization in HEK cells expressing MRGPRX3 (MRGPRX3-FLAG (human)): 10.8 µM

B2: Cxcl2: recombinant mouse Cxcl2, R&D (protein, UniProt P10889 28-100, looked up)
C-X-C motif chemokine 2: AVVASELRCQCLKTLPRVDFKNIQSLSVTPPGPHCAQTEVIATLKGGQKVCLDPEAPLVQKIIQKILNKGKAN
Bacterial load / anti-S. aureus rescue, Def cKO mice (S. aureus): did not rescue Mrgpra2 or Def KO phenotypes; also recorded: did not alter the mutant phenotypes | Bacterial load / anti-S. aureus rescue, Mrgpra2 dKO mice (S. aureus): did not rescue Mrgpra2 or Def KO phenotypes; also recorded: did not alter the mutant phenotypes
